Results reported in ChEMBL document CHEMBL3608292, “Synthesis and biological evaluation of novel myrtucommulones and structural analogues that target mPGES-1 and 5-lipoxygenase” (Eur J Med Chem, 2015).

Legend:
Prostaglandin E synthase = molecular target: T1, Prostaglandin E synthase (Homo sapiens, UniProt O14684); assay: Inhibition of mPGES-1 in microsomal membranes isolated from interleukin-1beta-stimulated human A549 cells using PGH2 as substrate assessed as PGE2 formation preincubated for 15 mins followed by substrate addition measured after 1 min by RP-HPLC analysis; assay type: cell membranes
T1 sequence (O14684 whole entry): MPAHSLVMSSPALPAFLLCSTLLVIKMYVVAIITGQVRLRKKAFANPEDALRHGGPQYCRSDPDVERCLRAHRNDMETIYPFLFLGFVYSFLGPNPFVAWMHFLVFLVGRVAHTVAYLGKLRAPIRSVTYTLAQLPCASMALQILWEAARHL
Summary of the method: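 A549 cells kept 16 h in DMEM with 2% FCS, then 1 ng/ml IL-1β for 72 h. Cells homogenized and sonicated, microsomes obtained by centrifugation at 10,000 × g then 174,000 × g. Microsomes in 0.1 M potassium phosphate pH 7.4 with 2.5 mM glutathione, preincubated 15 min with compound or 0.3% DMSO. 20 µM PGH₂ (final) for 1 min at 4 °C. Stopped with FeCl₂/citric acid containing 11β-PGE₂, solid-phase extraction, RP-HPLC with UV at 195 nm.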

[1] = molecular target: T2, Polyunsaturated fatty acid 5-lipoxygenase (Homo sapiens, UniProt P09917); assay: Inhibition of recombinant human 5-LO expressed in Escherichia coli BL21 using arachidonic acid as substrate assessed as formation of all-trans isomer of LTB4, 5-H(P)ETE preincubated for 5 to 10 mins followed by substrate addition measured after 10 mins by HPLC analysis
T2 sequence (P09917 whole entry): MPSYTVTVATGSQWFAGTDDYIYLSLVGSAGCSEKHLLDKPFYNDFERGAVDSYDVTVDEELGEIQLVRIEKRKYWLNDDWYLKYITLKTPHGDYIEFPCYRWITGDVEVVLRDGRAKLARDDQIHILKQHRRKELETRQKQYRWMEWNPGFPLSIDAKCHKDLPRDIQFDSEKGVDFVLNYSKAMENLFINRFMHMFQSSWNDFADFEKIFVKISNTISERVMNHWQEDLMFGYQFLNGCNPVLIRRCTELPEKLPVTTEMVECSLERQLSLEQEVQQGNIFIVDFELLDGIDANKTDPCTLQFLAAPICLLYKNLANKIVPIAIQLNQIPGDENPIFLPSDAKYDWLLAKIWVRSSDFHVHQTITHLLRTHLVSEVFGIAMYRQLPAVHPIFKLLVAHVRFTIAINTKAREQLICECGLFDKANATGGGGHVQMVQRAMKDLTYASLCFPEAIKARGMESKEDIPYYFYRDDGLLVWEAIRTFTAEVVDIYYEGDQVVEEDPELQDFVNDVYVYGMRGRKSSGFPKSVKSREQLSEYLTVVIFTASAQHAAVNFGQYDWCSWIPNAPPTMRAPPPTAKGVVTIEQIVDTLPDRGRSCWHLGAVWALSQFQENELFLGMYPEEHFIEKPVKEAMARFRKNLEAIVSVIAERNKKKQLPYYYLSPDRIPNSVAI

[2] = molecular target: T2, Polyunsaturated fatty acid 5-lipoxygenase; assay: Inhibition of 5-LO in ionophore A23187-stimulated human PMNL using arachidonic acid as substrate assessed as formation of LTB4, 5(S),12(S)-DiHETE, 5-H(p)ETE preincubated for 15 mins followed by substrate and ionophore addition measured after 10 mins by HPLC analysis
Jurkat = assay: Cytotoxicity against human Jurkat cells assessed as induction of cell death after 48 hrs by MTT assay; assay type: functional, cell-based
Summary of the method: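 Jurkat T cells grown in RPMI 1640 with 10% heat-inactivated FCS, 10 mM HEPES, penicillin/streptomycin at 37 °C, 5% CO₂. Seeded at 2 × 10⁴ per well. Compounds or 0.3% DMSO vehicle added for 48 h. MTT then added until blue staining, cells lysed overnight in 10% SDS/20 mM HCl, absorbance read at 570 nm. Three to four independent experiments.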

[3] = molecular target: T3, Polyunsaturated fatty acid 5-lipoxygenase (Homo sapiens) (UniProt P09917); assay: Inhibition of recombinant human 5-LO expressed in Escherichia coli BL21 using arachidonic acid as substrate assessed as remaining activity at 10 uM preincubated for 5 to 10 mins followed by substrate addition measured after 10 mins by HPLC analysis relative to control
T3 sequence (whole entry): T2 sequence (P09917 whole entry)
Summary of the method: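 5-LO expressed in E. coli BL21 from pT3-5-LO plasmid at 37 °C, then partially purified. Enzyme with compound held 5–10 min at 4 °C, prewarmed 30 s at 37 °C. Reaction started with 2 mM CaCl₂ plus 20 µM AA, stopped after 10 min at 37 °C with ice-cold methanol. All-trans LTB₄ isomers and 5-H(P)ETE quantified by HPLC. BWA4C used as control.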

[4] = molecular target: T3, Polyunsaturated fatty acid 5-lipoxygenase (Homo sapiens); assay: Inhibition of 5-LO in ionophore A23187-stimulated human PMNL using arachidonic acid as substrate assessed as remaining activity at 10 uM preincubated for 15 mins followed by substrate and ionophore addition measured after 10 mins by HPLC analysis relative to control
Summary of the method: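 Human PMNL isolated by dextran sedimentation, density-gradient centrifugation and hypotonic erythrocyte lysis. 5 × 10⁶ cells/ml in PBS pH 7.4 with 1 mg/ml glucose and 1 mM CaCl₂. Compounds preincubated 15 min at 37 °C, then ionophore A23187 plus 20 µM AA for 10 min at 37 °C. Stopped with methanol/HCl, PGB₁ internal standard. 5-LO metabolites analysed by HPLC. BWA4C used as control.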

Row | Compound | IC50 (Prostaglandin E synthase) [nM] | IC50 [1] [nM] | IC50 [2] [nM] | EC50 (Jurkat) [nM] | Activity [3] [%] | Activity [4] [%]
1 | CC(C)CC(=O)c1c(O)c(C(CC(C)C)C2=C(O)C(C)(C)C(=O)C(C)(C)C2=O)c(O)c(C(CC(C)C)C2=C(O)C(C)(C)C(=O)C(C)(C)C2=O)c1O (configuration not stated) | 220 | 2700 | 660 | 19200 | – | –
2 | CC(C)C(=O)c1c(O)c(C(C2=C(O)c3ccccc3C2=O)C(C)C)c(O)c(C(C2=C(O)c3ccccc3C2=O)C(C)C)c1O (configuration not stated) | – | 20000 | – | > 30000 | – | –
3 | CCCCCC(=O)c1c(O)cc(O)c(C(C2=C(O)C(C)(C)C(=O)C(C)(C)C2=O)C(C)C)c1O (configuration not stated) | 390 | > 10000 | 1600 | > 30000 | 72.8 | –
4 | CC(=O)c1c(O)c(C(C2=C(O)CC(C)(C)CC2=O)C(C)C)c(O)c(C(C2=C(O)CC(C)(C)CC2=O)C(C)C)c1O (configuration not stated) | 1100 | > 10000 | 8100 | 7500 | 69.3 | –
5 | CC(C)CC(=O)c1c(O)c(C(C2=C(O)c3ccccc3C2=O)c2ccccc2)c(O)c(C(C2=C(O)c3ccccc3C2=O)c2ccccc2)c1O (configuration not stated) | 650 | 1200 | 2100 | > 30000 | – | –
6 | CCCCCC(=O)c1c(O)c([C@H](C2=C(O)C(C)(C)C(=O)C(C)(C)C2=O)C(C)C)c(O)c([C@H](C2=C(O)C(C)(C)C(=O)C(C)(C)C2=O)C(C)C)c1O [MYRTUCOMMULONE F] | 600 | 7500 | 3100 | 2300 | – | –
7 | CCCCCC(=O)c1c(O)cc(O)c2c1OC1=C(C(=O)C(C)(C)C(=O)C1(C)C)C2C(C)C (configuration not stated) | 6400 | 2500 | 1600 | 7400 | – | –
8 | CC(C)C(C1=C(O)CC(C)(C)CC1=O)c1c(O)c(C(C2=C(O)CC(C)(C)CC2=O)C(C)C)c(O)c(C(C2=C(O)CC(C)(C)CC2=O)C(C)C)c1O (configuration not stated) | 680 | 2800 | > 10000 | 6200 | – | 83.5
9 | CC(C)CC(C1=C(O)C(C)(C)C(=O)C(C)(C)C1=O)c1c(O)c(C(=O)C(C)C)c(O)c(C(CC(C)C)C2=C(O)C(C)(C)C(=O)C(C)(C)C2=O)c1O (configuration not stated) | 290 | 4800 | 970 | 12200 | – | –
10 | CCCCCC(=O)c1c(O)c(C(C2=C(O)c3ccccc3C2=O)c2ccccc2)c(O)c(C(C2=C(O)c3ccccc3C2=O)c2ccccc2)c1O (configuration not stated) | 430 | 460 | 690 | > 30000 | – | –
11 | CC(C)C(=O)c1c(O)c(C(C2=C(O)CC(C)(C)CC2=O)C(C)C)c(O)c(C(C2=C(O)CC(C)(C)CC2=O)C(C)C)c1O (configuration not stated) | 2100 | 25000 | 13000 | 2000 | – | –
12 | CCCCCC(=O)c1c(O)c(C(C2=C(O)c3ccccc3C2=O)C(C)C)c(O)c(C(C2=C(O)c3ccccc3C2=O)C(C)C)c1O (configuration not stated) | – | 1700 | 1500 | > 30000 | – | –
13 | CCCCCC(=O)c1c(O)c(C(C2=C(O)CC(C)(C)CC2=O)C(C)C)c(O)c(C(C2=C(O)CC(C)(C)CC2=O)C(C)C)c1O (configuration not stated) | 570 | > 10000 | 2700 | 3700 | 68.7 | –
14 | CC(C)C(C1=C(O)C(C)(C)C(=O)C(C)(C)C1=O)c1c(O)c(C(=O)c2ccccc2)c(O)c(C(C2=C(O)C(C)(C)C(=O)C(C)(C)C2=O)C(C)C)c1O (configuration not stated) | 5000 | > 10000 | > 10000 | > 30000 | 82.9 | 69.7
15 | O=C1C(C(c2ccccc2)c2c(O)c(C(=O)c3ccccc3)c(O)c(C(C3=C(O)c4ccccc4C3=O)c3ccccc3)c2O)=C(O)c2ccccc21 (configuration not stated) | 480 | 3000 | 1800 | > 30000 | – | –
16 | CC(C)C(=O)c1c(O)cc(O)c2c1OC1=C(C(=O)C(C)(C)C(=O)C1(C)C)[C@@H]2C(C)C | 7900 | 6200 | 1600 | 8100 | – | –
17 | CC(C)C(C1=C(O)c2ccccc2C1=O)c1c(O)c(C(=O)c2ccccc2)c(O)c(C(C2=C(O)c3ccccc3C2=O)C(C)C)c1O (configuration not stated) | – | – | – | > 30000 | – | –
18 | CC(C)C(=O)c1c(O)c([C@@H](C2=C(O)C(C)(C)C(=O)C(C)(C)C2=O)C(C)C)c(O)c2c1OC1=C(C(=O)C(C)(C)C(=O)C1(C)C)[C@@H]2C(C)C | 490 | > 10000 | 980 | 3400 | 82.3 | –
19 | CC(C)C(=O)c1c2c(c(O)c3c1OC1=C(C(=O)C(C)(C)C(=O)C1(C)C)C3C(C)C)C(C(C)C)C1=C(O2)C(C)(C)C(=O)C(C)(C)C1=O (configuration not stated) | > 10000 | > 10000 | > 10000 | 17100 | 95 | 69.5
20 | CCCCCC(=O)c1c(O)c(C(CC(C)C)C2=C(O)CC(C)(C)CC2=O)c(O)c(C(CC(C)C)C2=C(O)CC(C)(C)CC2=O)c1O (configuration not stated) | 810 | 2900 | 7300 | 13100 | – | –
21 | CC(C)C(=O)c1c(O)cc(O)c(C(C2=C(O)C(C)(C)C(=O)C(C)(C)C2=O)C(C)C)c1O (configuration not stated) | 820 | > 10000 | 8100 | > 30000 | 82.5 | –
22 | CC(C)CC(=O)c1c(O)c(C(C2=C(O)c3ccccc3C2=O)C(C)C)c(O)c(C(C2=C(O)c3ccccc3C2=O)C(C)C)c1O (configuration not stated) | – | 3100 | 1300 | > 30000 | – | –
23 | CCCCCC(=O)c1c(O)c([C@@H](CC(C)C)C2=C(O)C(C)(C)C(=O)C(C)(C)C2=O)c(O)c([C@H](C2=C(O)C(C)(C)C(=O)C(C)(C)C2=O)C(C)C)c1O [MYRTUCOMMULONE H] | 300 | 6600 | 1300 | 21900 | – | –
24 | CCCCCC(=O)c1c(O)c(C(C2=C(O)C(C)(C)C(=O)C(C)(C)C2=O)C(C)C)c(O)c2c1OC1=C(C(=O)C(C)(C)C(=O)C1(C)C)C2C(C)C (configuration not stated) | 610 | > 10000 | 1300 | 2500 | 66.7 | –
25 | CCCCCC(=O)c1c(O)c(C(CC(C)C)C2=C(O)C(C)(C)C(=O)C(C)(C)C2=O)c(O)c(C(CC(C)C)C2=C(O)C(C)(C)C(=O)C(C)(C)C2=O)c1O (configuration not stated) | 240 | 3500 | 460 | 23500 | – | –
26 | CC(C)C(C1=C(O)CC(C)(C)CC1=O)c1c(O)c(C(=O)c2ccccc2)c(O)c(C(C2=C(O)CC(C)(C)CC2=O)C(C)C)c1O (configuration not stated) | 3500 | 8600 | > 10000 | 4400 | – | 66.1
27 | CC(C)CC(=O)c1c(O)cc(O)c(C(CC(C)C)C2=C(O)C(C)(C)C(=O)C(C)(C)C2=O)c1O (configuration not stated) | 640 | 4600 | 1800 | > 30000 | – | –
28 | CC(C)C(=O)c1c(O)c(C(C2=C(O)c3ccccc3C2=O)c2ccccc2)c(O)c(C(C2=C(O)c3ccccc3C2=O)c2ccccc2)c1O (configuration not stated) | 810 | 730 | 1400 | > 30000 | – | –
